Experiments:
[1] = Selectivity index, ratio of CC50 for human TZM-bl cells to EC50 for HIV1 NL4-3; type: toxicity, cell-based; conditions: read-out: Ratio CC50/EC50
[2] = Cytotoxicity against human TZM-bl cells; type: cell-based
[3] = tested on: Human immunodeficiency virus 1; test: Antiviral activity against HIV1 NL4-3 infected in human TZM-bl cells assessed as inhibition of viral replication; type: functional, organism-based; conditions: Human immunodeficiency virus 1, NL4-3, TZM-bl
Procedure, shortened: (§1)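 Tested in triplicate and reported as means ± SD. The RTMDR1 strain carries the RT mutations 74V, 41L, 106A and 215Y.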

[4] = tested on: Human immunodeficiency virus 1; test: Antiviral activity against HIV1 RTMDR1 infected in human TZM-bl cells assessed as inhibition of viral replication; type: functional, organism-based; conditions: Human immunodeficiency virus 1, RTMDR1, TZM-bl; procedure, shortened: as §1
[5] = Selectivity index, ratio of CC50 for human TZM-bl cells to EC50 for HIV1 RTMDR1; type: toxicity, cell-based; conditions: read-out: Ratio CC50/EC50
[6] = tested on: Human immunodeficiency virus 1; test: Antiviral activity against HIV1 3B infected in human MT2 cells assessed as inhibition of viral replication by p24 antigen assay; type: functional, organism-based; conditions: Human immunodeficiency virus 1, 3B
Procedure, shortened: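 HIV-1 IIIB replication in MT-2 cells, read as p24 production by ELISA. […] Tested in triplicate; means ± SD.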

MT2 = test: Cytotoxicity against human MT2 cells after 4 days by XTT assay; type: cell-based; conditions: mt2, 96 h
[7] = Selectivity index, ratio of CC50 for human MT2 cells to EC50 for HIV1 3B; type: toxicity, cell-based; conditions: read-out: Ratio CC50/EC50
Procedure, shortened: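 HIV-1 IIIB replication in MT-2 cells, measured by p24 ELISA to give the EC50. Cytotoxicity in uninfected MT-2 cells measured by XTT to give the CC50. Each run in triplicate and reported as means ± SD. SI = CC50/EC50.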

[8] = Selectivity index, ratio of CC50 for human MT4 cells to EC50 for HIV1 3B
[9] = tested on: Human immunodeficiency virus 1; test: Antiviral activity against HIV1 3B infected in human MT4 cells assessed as inhibition of viral replication; type: functional, organism-based; conditions: Human immunodeficiency virus 1, 3B

Row | SMILES | selectivity ratio [1] | CC50 [2] | EC50 [3] | EC50 [4] | selectivity ratio [5] | EC50 [6] | CC50 (MT2) | selectivity ratio [7] | selectivity ratio [8] | EC50 [9]
1 | Cc1cc(C)c(Nc2ccnc(Nc3ccc(C#N)cc3)n2)c(C)c1 [DAPIVIRINE] | > 490 | > 304 nM | 0.62 nM | 0.298 nM | > 1020 |  |  |  |  | 
2 | Cc1cc(C#CC(C)(C)O)cc(C)c1Oc1ccc([N+](=O)[O-])c(Nc2ccc(C#N)cc2)n1 | > 1.09 | > 45200 nM | 41300 nM | 25500 nM | > 1.78 | 23300 nM | 8910 nM | < 1 |  | 
3 | Cc1cc(C#N)cc(C)c1Oc1ccc(N)c(Nc2ccc(C#N)cc2)n1 | 13200 | 8980 nM | 0.68 nM | 0.96 nM | 9350 | 1.4 nM | 31800 nM | 22700 |  | 
4 | Cc1cc(I)cc(C)c1Oc1ccc([N+](=O)[O-])c(Nc2ccc(C#N)cc2)n1 | > 675 | > 41200 nM | 61 nM | 94.3 nM | > 436 | 2430 nM | 148000 nM | 61 |  | 
5 | C#Cc1cc(C)c(Oc2ccc([N+](=O)[O-])c(Nc3ccc(C#N)cc3)n2)c(C)c1 | > 469 | > 52100 nM | 111 nM | 215 nM | > 242 | 677 nM | 174000 nM | 256 |  | 
6 | Cc1cccc(C)c1Oc1ccc(N)c(Nc2ccc(C#N)cc2)n1 | 2020 | 8140 nM | 4.02 nM | 3.78 nM | 2150 | 576 nM | 29900 nM | 52 |  | 
7 | Cc1cc(C)c(Oc2ccc(N)c(Nc3ccc(C#N)cc3)n2)c(C)c1 | 11200 | 18600 nM | 1.67 nM | 1.2 nM | 15500 | 58 nM | 10600 nM | 182 |  | 
8 | C#Cc1cc(C)c(Oc2ccc(N)c(Nc3ccc(C#N)cc3)n2)c(C)c1 | 1480 | 9940 nM | 6.7 nM | 9.03 nM | 1100 | 424 nM | 8250 nM | 20 |  | 
9 | Cc1cc(C#CC(C)(C)O)cc(C)c1Oc1ccc(N)c(Nc2ccc(C#N)cc2)n1 | 36 | 8730 nM | 241 nM | 531 nM | 16 | 1580 nM | 3540 nM | 2 |  | 
10 | Cc1cccc(C)c1Oc1ccc([N+](=O)[O-])c(Nc2ccc(C#N)cc2)n1 | > 238 | > 55600 nM | 234 nM | 128 nM | > 433 | 1030 nM | 110000 nM | 107 |  | 
11 | Cc1cc(C)c(Oc2ccc([N+](=O)[O-])c(Nc3ccc(C#N)cc3)n2)c(C)c1 | > 2340 | > 53500 nM | 22.9 nM | 55.2 nM | > 969 | 118 nM | 503000 nM | 4260 |  | 
12 | Cc1cc(CO)cc(C)c1Oc1ccc([N+](=O)[O-])c(Nc2ccc(C#N)cc2)n1 | > 108 | > 51300 nM | 477 nM | 877 nM | > 58 | 192 nM | 116000 nM | 603 |  | 
13 | Cc1cc(CO)cc(C)c1Oc1ccc(N)c(Nc2ccc(C#N)cc2)n1 | 857 | 9340 nM | 10.9 nM | 25.1 nM | 372 | 6 nM | 2190 nM | 391 |  | 
14 | Cc1cc(C#N)cc(C)c1Oc1ccc([N+](=O)[O-])c(Nc2ccc(C#N)cc2)n1 | > 2350 | > 52000 nM | 22.1 nM | 21.1 nM | > 2460 | 135 nM | 50100 nM | 371 |  | 
15 | Cc1cc(C#N)cc(C)c1Oc1nc(Nc2ccc(C#N)cc2)nc(N)c1Br [ETRAVIRINE] |  |  |  |  |  |  |  |  | 63100 | 1.58 nM
16 | Cc1cc(I)cc(C)c1Oc1ccc(N)c(Nc2ccc(C#N)cc2)n1 | 2200 | 16700 nM | 7.6 nM | 5.13 nM | 3260 | 79 nM | 23500 nM | 297 |  | 

From ChEMBL document CHEMBL1155964, “Discovery of diarylpyridine derivatives as novel non-nucleoside HIV-1 reverse transcriptase inhibitors” (Bioorg Med Chem Lett, 2009)
